In data set [1] the test system is Pseudomonas aeruginosa. The experiment in a line: Minimum inhibitory concentration against the strains of Pseudomonas aeruginosa that produce the beta-lactamases. Format: functional. Summed up:
(§1)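 Agar dilution on Mueller-Hinton agar with twofold serial dilutions of the compound or combination. About 10⁴ organisms were spotted with a multipoint inoculator. Plates were incubated for 18 h at 35 °C. MIC was taken as the lowest concentration preventing visible growth.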

Data set [2] concerns Escherichia coli. The experiment in a line: Minimum inhibitory concentration against the strains of Escherichia coli that produce the beta-lactamases. Format: functional. Summed up: as §1
Data set [3] can be described thus: Kinetic parameter was determined.
The subject of data set [4] is Citrobacter freundii. The data set is described as follows: Minimum inhibitory concentration against the strain Citrobacter freundii 1982 that produce the beta-lactamases. Format: functional. In a few lines: as §1

Molecules are shown by their SMILES. Converted amounts (≈) assume the structure as drawn.

In the case of `CC(C)(C)OC(=O)N1CC[C@@H]2[C@H]1C(=O)N2S(=O)(=O)O`, in data set [1], the MIC amounted to 8 µg/mL (≈ 27.4 µM). The MIC in data set [2] was 16 µg/mL (≈ 54.7 µM). Also, in data set [3], the Koff was < 8e-07 s⁻¹, the Kon came to 12.5 s⁻¹ and the Ks came out at 127 µM.
As for `NC(=O)c1ccc(NC(=O)N2CCC3C2C(=O)N3OS(=O)(=O)[O-])cc1.[Na+]` (stereo not given), the figures for the MIC in data set [1], in data set [2] and in data set [4] were 128 µg/mL, 8 µg/mL and 1 µg/mL, respectively.
As for `CC(C)(C)OC(=O)N1CCC2C1C(=O)N2OCC(=O)OCc1ccccc1` (stereo not given), the MIC in data set [1], in data set [2] and in data set [4] was > 16 µg/mL each time.
Take `CC(C)(C)OC(=O)N1CCC2C1C(=O)N2OS(=O)(=O)[O-].[Na+]` (stereo not given): the minimum inhibitory concentration (MIC) in data set [1] was 32 µg/mL. In data set [2], this molecule returned an MIC of 4 µg/mL. Besides, in data set [3], the Koff amounted to 0.12 s⁻¹, the Kon came out at 20 s⁻¹ and the Ks came to 600 µM. In addition, in data set [4], it took 4 µg/mL to inhibit growth (MIC).
As for `NC(=O)c1ccc(NC(=O)N2CC[C@@H]3[C@H]2C(=O)N3S(=O)(=O)O)cc1`, the MIC in data set [1] is 4 µg/mL (≈ 11.3 µM); in data set [2], 16 µg/mL (≈ 45.2 µM); in data set [4] it was 0.25 µg/mL (≈ 0.706 µM).

One may read the MIC as the lowest concentration that inhibits growth of the organism.

Source of the values: ChEMBL document CHEMBL1131131, “Structure-based design of beta-lactamase inhibitors. 2. Synthesis and evaluation of bridged sulfactams and oxamazins” (J Med Chem, 1998).
